# Laboratory results: ChEMBL document CHEMBL3259739, “Synthesis and structure-activity relationship of trisubstituted thiazoles as Cdc7 kinase inhibitors” (Eur J Med Chem, 2014)
# Target: Dual specificity tyrosine-phosphorylation-regulated kinase 1B (Homo sapiens) (UniProt Q9Y463)
# Assay: Inhibition of DYRK1B (unknown origin) at 1 uM relative to control; values are per cent of control
# Conditions: not given
# Chain of Dual specificity tyrosine-phosphorylation-regulated kinase 1B (Homo sapiens) (Q9Y463 whole entry, looked up): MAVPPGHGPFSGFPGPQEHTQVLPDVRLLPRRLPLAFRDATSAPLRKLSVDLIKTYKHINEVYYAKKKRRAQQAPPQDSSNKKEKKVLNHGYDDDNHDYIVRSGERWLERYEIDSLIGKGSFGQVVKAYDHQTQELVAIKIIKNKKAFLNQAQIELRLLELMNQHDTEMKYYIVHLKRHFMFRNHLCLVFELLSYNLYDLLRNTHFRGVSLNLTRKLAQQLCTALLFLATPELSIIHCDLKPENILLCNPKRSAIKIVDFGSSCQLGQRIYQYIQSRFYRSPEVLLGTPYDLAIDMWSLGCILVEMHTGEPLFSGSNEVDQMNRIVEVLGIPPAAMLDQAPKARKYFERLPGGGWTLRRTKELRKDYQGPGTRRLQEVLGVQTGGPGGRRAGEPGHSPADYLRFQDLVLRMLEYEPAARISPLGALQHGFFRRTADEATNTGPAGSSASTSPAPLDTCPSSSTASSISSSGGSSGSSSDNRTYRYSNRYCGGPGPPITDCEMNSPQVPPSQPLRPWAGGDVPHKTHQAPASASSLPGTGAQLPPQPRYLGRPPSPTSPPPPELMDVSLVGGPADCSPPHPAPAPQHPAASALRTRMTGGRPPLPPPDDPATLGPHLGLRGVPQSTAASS
row,residual activity,SMILES
1,0.3%,COc1ccc(-c2nc(-c3ccnc(N)n3)sc2C(N)=O)c(Cl)c1
2,86%,CCOC(=O)c1sc(-c2ccncc2)nc1O

row,SMILES,residual activity
1,NC(=O)c1sc(-c2ccnc(N)n2)nc1-c1ccc(Cl)cc1Cl,0.4%

# Target: T1, Dual specificity mitogen-activated protein kinase kinase 3 (Homo sapiens) (UniProt P46734)
# T1 sequence (whole entry): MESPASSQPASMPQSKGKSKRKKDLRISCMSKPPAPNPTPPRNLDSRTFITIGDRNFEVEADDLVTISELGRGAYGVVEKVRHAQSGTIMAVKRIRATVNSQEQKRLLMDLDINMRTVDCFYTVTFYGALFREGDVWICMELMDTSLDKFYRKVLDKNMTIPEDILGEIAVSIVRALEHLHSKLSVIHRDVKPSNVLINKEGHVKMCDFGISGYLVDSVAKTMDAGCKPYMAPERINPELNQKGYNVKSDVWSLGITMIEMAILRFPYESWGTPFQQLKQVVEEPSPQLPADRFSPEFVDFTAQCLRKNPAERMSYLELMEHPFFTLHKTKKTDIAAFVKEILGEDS
# Assay: Inhibition of MEK3 (unknown origin) at 1 uM relative to control; values are per cent of control
# Conditions: not given
row,residual activity,SMILES
1,35%,COc1ccc(-c2nc(-c3ccnc(N)n3)sc2C(N)=O)c(Cl)c1
2,100%,CCOC(=O)c1sc(-c2ccncc2)nc1O

row,SMILES,residual activity
1,NC(=O)c1sc(-c2ccnc(N)n2)nc1-c1ccc(Cl)cc1Cl,25%

# Target: Angiopoietin-1 receptor (Homo sapiens) (UniProt Q02763)
# Assay: Inhibition of TIE2 (unknown origin) at 1 uM relative to control
# Conditions: values are per cent of control
# In short: (§1)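 KinomeSCAN competitive binding panel of 100 kinases; compounds tested at 1 µM in duplicate; read-out is percent […] control.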
# Chain of Angiopoietin-1 receptor (Homo sapiens) (Q02763 whole entry): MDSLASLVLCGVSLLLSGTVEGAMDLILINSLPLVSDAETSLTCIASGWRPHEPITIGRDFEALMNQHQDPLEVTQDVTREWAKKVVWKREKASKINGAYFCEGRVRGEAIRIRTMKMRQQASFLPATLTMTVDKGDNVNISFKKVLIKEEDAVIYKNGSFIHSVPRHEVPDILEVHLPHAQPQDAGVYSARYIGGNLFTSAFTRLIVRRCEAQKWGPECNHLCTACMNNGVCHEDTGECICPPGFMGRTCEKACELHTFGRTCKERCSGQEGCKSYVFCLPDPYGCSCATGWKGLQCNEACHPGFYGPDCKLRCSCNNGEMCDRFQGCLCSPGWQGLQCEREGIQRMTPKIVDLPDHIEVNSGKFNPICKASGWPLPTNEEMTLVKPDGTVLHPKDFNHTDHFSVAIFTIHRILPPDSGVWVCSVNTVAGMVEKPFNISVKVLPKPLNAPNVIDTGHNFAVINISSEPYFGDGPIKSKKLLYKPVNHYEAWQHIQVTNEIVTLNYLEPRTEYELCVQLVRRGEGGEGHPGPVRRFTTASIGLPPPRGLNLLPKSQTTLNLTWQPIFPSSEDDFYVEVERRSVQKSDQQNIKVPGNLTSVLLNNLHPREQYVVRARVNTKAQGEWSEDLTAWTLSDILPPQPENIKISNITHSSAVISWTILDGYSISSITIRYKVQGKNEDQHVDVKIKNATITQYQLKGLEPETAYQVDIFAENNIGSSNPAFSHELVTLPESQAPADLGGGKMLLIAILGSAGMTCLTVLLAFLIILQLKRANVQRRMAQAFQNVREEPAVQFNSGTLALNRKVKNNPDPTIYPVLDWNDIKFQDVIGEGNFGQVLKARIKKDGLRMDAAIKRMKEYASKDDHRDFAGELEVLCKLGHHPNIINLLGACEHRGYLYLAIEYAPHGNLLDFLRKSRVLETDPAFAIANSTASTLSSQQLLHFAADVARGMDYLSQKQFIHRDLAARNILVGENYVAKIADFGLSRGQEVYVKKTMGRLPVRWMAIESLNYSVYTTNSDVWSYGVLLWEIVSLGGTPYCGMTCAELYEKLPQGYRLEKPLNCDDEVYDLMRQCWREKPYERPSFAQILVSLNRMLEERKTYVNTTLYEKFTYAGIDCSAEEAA
row,"residual binding, % of control",SMILES
1,99%,COc1ccc(-c2nc(-c3ccnc(N)n3)sc2C(N)=O)c(Cl)c1
2,67%,CCOC(=O)c1sc(-c2ccncc2)nc1O

row,SMILES,"residual binding, % of control"
1,NC(=O)c1sc(-c2ccnc(N)n2)nc1-c1ccc(Cl)cc1Cl,82%

# Target: MAP kinase-interacting serine/threonine-protein kinase 1 (Homo sapiens) (UniProt Q9BUB5)
# Assay: Inhibition of MKNK1 (unknown origin) at 1 uM relative to control; values are per cent of control
# Conditions: not given
# Chain of MAP kinase-interacting serine/threonine-protein kinase 1 (Homo sapiens) (Q9BUB5 whole entry, looked up): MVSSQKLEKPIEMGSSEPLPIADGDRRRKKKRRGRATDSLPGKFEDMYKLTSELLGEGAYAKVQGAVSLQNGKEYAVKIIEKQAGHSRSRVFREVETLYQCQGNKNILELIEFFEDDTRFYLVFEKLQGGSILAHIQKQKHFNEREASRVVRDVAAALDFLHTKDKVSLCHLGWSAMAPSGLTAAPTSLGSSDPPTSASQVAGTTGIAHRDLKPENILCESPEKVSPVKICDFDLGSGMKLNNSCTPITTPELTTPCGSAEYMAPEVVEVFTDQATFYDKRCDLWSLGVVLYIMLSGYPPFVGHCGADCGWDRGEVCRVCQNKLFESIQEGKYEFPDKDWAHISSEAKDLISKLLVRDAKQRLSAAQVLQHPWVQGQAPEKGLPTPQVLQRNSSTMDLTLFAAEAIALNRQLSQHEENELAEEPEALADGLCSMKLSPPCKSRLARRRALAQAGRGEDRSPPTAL
row,residual activity,SMILES
1,55%,COc1ccc(-c2nc(-c3ccnc(N)n3)sc2C(N)=O)c(Cl)c1
2,100%,CCOC(=O)c1sc(-c2ccncc2)nc1O

row,SMILES,residual activity
1,NC(=O)c1sc(-c2ccnc(N)n2)nc1-c1ccc(Cl)cc1Cl,84%

# Target: Tyrosine-protein kinase ABL1 (Homo sapiens) (UniProt P00519)
# Assay: Inhibition of nonphosphorylated ABL1 (unknown origin) at 1 uM relative to control; values are per cent of control
# Conditions: not given
row,residual activity,SMILES
1,100%,COc1ccc(-c2nc(-c3ccnc(N)n3)sc2C(N)=O)c(Cl)c1
2,87%,CCOC(=O)c1sc(-c2ccncc2)nc1O

row,SMILES,residual activity
1,NC(=O)c1sc(-c2ccnc(N)n2)nc1-c1ccc(Cl)cc1Cl,100%

# Target: T2, Protein kinase C epsilon type (Homo sapiens) (UniProt Q02156)
# T2 sequence (whole entry): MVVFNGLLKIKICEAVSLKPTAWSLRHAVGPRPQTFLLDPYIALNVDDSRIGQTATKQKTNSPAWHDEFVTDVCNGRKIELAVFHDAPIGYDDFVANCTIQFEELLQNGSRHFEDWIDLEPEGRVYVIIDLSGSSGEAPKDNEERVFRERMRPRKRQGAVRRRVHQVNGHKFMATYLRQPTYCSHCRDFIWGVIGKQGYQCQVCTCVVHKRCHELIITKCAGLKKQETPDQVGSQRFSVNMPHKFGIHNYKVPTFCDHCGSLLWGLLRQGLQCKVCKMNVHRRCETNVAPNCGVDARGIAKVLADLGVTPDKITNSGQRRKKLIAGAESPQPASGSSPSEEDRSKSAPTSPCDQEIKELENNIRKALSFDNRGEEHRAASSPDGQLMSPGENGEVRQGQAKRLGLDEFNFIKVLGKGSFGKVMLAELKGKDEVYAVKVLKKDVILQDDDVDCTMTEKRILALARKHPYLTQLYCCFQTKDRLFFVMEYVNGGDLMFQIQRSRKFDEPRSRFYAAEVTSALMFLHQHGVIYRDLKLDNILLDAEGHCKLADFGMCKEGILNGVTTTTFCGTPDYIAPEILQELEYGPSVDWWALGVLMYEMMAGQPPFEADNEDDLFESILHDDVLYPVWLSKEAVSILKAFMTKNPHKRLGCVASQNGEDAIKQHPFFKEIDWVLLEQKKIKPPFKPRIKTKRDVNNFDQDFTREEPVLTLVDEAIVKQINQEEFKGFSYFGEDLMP
# Assay: Inhibition of PRKCE (unknown origin) at 1 uM relative to control
# Conditions: values are per cent of control
# In short: as §1
row,"residual binding, % of control",SMILES
1,100%,COc1ccc(-c2nc(-c3ccnc(N)n3)sc2C(N)=O)c(Cl)c1
2,100%,CCOC(=O)c1sc(-c2ccncc2)nc1O

row,SMILES,"residual binding, % of control"
1,NC(=O)c1sc(-c2ccnc(N)n2)nc1-c1ccc(Cl)cc1Cl,73%

# Target: Serine/threonine-protein kinase MARK1 (Homo sapiens) (UniProt Q9P0L2)
# Assay: Inhibition of MARK1 (unknown origin) at 1 uM relative to control; values are per cent of control
# Conditions: not given
# Chain of Serine/threonine-protein kinase MARK1 (Homo sapiens) (Q9P0L2 whole entry, looked up): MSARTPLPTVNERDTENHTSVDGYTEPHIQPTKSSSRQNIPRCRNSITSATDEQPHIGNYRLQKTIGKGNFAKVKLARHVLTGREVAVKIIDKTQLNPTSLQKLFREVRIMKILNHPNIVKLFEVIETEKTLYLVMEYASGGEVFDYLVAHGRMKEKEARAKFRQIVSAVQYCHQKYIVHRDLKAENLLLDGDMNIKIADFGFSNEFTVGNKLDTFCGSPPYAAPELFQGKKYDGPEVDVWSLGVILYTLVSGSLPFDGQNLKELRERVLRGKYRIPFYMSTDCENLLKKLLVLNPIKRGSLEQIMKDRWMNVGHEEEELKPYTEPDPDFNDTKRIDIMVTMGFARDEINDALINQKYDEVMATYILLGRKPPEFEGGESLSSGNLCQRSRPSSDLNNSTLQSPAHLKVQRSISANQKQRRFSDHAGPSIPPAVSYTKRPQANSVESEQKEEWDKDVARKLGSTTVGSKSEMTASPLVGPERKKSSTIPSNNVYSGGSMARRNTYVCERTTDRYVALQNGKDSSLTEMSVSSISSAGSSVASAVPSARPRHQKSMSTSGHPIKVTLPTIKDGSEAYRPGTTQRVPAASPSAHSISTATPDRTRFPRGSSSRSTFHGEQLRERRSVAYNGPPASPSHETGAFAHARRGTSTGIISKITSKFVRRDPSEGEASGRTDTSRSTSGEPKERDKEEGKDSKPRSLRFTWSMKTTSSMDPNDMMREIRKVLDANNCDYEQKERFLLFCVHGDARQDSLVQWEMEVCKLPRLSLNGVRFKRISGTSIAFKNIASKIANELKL
row,residual activity,SMILES
1,100%,COc1ccc(-c2nc(-c3ccnc(N)n3)sc2C(N)=O)c(Cl)c1
2,100%,CCOC(=O)c1sc(-c2ccncc2)nc1O

row,SMILES,residual activity
1,NC(=O)c1sc(-c2ccnc(N)n2)nc1-c1ccc(Cl)cc1Cl,100%

# Target: Death-associated protein kinase 1 (Homo sapiens) (UniProt P53355)
# Assay: Inhibition of DAPK1 (unknown origin) at 1 uM relative to control; values are per cent of control
# Conditions: not given
# Chain of Death-associated protein kinase 1 (Homo sapiens) (P53355 whole entry, looked up): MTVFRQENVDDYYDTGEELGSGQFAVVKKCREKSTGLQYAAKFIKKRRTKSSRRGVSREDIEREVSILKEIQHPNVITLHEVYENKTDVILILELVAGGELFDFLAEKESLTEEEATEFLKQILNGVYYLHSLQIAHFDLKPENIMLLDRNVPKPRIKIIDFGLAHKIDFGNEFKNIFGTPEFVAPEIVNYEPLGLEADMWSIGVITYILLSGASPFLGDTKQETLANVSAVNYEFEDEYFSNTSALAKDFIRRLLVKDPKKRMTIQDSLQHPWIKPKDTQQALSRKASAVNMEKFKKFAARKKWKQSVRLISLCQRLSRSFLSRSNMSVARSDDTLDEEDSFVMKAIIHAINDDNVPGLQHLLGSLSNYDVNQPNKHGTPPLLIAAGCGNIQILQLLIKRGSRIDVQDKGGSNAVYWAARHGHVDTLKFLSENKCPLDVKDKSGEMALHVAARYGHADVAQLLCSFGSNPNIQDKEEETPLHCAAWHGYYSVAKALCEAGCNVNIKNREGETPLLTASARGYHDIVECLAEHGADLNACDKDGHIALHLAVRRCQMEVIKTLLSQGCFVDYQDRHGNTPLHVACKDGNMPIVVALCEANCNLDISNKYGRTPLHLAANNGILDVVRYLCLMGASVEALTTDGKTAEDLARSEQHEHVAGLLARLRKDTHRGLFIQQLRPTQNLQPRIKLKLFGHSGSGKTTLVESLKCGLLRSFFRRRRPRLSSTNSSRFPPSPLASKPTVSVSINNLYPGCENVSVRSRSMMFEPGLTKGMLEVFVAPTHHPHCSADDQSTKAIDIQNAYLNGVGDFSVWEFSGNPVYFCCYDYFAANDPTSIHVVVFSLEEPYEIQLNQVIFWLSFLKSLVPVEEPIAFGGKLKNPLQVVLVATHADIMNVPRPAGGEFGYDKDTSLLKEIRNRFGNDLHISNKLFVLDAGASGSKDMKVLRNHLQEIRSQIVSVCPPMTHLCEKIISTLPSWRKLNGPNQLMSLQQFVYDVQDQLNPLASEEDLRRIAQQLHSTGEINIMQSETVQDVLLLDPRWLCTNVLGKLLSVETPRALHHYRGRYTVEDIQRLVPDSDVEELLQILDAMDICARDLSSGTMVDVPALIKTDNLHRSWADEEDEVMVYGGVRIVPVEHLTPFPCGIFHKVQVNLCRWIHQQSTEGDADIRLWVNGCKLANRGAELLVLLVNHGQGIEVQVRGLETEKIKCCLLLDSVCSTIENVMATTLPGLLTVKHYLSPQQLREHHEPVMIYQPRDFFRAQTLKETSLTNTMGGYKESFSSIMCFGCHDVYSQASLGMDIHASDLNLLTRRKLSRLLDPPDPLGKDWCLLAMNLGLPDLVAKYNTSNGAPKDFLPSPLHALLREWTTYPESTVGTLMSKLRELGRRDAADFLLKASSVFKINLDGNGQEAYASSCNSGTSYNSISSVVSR
row,SMILES,residual activity
1,NC(=O)c1sc(-c2ccnc(N)n2)nc1-c1ccc(Cl)cc1Cl,100%
2,COc1ccc(-c2nc(-c3ccnc(N)n3)sc2C(N)=O)c(Cl)c1,100%
3,CCOC(=O)c1sc(-c2ccncc2)nc1O,77%

# Target: T3, Ephrin type-B receptor 3 (Homo sapiens) (UniProt P54753)
# T3 sequence (whole entry): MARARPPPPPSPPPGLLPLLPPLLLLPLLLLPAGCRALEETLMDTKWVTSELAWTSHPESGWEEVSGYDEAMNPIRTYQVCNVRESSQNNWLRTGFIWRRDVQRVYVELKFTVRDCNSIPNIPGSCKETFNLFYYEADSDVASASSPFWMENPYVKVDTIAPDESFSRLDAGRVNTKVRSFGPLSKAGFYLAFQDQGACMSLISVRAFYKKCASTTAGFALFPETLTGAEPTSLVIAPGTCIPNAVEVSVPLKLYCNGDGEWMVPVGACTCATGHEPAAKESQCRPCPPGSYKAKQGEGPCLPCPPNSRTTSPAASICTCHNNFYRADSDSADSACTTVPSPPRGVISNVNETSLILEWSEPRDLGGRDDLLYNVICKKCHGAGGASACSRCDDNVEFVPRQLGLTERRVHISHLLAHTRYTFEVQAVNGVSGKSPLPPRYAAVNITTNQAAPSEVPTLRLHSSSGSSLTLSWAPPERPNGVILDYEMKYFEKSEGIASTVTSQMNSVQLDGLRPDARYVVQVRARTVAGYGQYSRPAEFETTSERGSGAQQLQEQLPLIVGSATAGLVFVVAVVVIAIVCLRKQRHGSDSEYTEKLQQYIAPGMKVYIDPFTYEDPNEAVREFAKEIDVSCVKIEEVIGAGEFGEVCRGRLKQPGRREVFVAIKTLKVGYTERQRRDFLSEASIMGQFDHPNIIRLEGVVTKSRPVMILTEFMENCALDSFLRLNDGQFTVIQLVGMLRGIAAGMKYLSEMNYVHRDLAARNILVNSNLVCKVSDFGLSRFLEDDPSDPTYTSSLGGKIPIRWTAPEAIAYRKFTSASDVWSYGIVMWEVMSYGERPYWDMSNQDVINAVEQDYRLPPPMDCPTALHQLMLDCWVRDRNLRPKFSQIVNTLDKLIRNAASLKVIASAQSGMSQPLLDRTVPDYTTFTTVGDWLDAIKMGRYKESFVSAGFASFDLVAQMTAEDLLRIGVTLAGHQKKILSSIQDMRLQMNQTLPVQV
# Assay: Inhibition of EPHB3 (unknown origin) at 1 uM relative to control; values are per cent of control
# Conditions: not given
row,residual activity,SMILES
1,97%,COc1ccc(-c2nc(-c3ccnc(N)n3)sc2C(N)=O)c(Cl)c1
2,71%,CCOC(=O)c1sc(-c2ccncc2)nc1O

row,SMILES,residual activity
1,NC(=O)c1sc(-c2ccnc(N)n2)nc1-c1ccc(Cl)cc1Cl,86%
